ChEMBL document CHEMBL1811885, “Antiplasmodial sesquiterpene alkaloids from the roots of Maytenus mekongensis” (J Nat Prod, 2011)
Values after ≈ are worked out from the molar mass of the structure shown. Active and inactive are the calls of the source. The rule behind the calls is not given here.

Experiments:
[1] = tested on: Plasmodium falciparum; test: Antiplasmodial activity against multi drug-resistant Plasmodium falciparum K1 infected in human type A+ erythrocytes assessed as inhibition of [G-3H]hypoxanthine incorporation after 42 hrs by scintillation counting; format: functional, organism-based; conditions: for IC50: K1, 42 h
[2] = tested on: NCI-H187; test: Cytotoxicity against human NCI-H187 cells by SRB assay; format: functional, cell-based
Procedure, shortened: (§1)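 Colorimetric growth assay following the Skehan method, run on three human lines: KB (oral epidermal carcinoma), MCF7 (breast adenocarcinoma) and NCI-H187 (small cell lung).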

[3] = tested on: MCF7; test: Cytotoxicity against human MCF7 cells by SRB assay; format: functional, cell-based; procedure, shortened: as §1
[4] = tested on: KB; test: Cytotoxicity against human KB cells by SRB assay; format: functional, cell-based; procedure, shortened: as §1

Row | Compound | Activity [1] | IC50 [1] [µM] | Activity [2] | Activity [3] | IC50 [4] [µg/mL]
1 | CC(=O)OC[C@]12[C@H](OC(C)=O)[C@H](OC(C)=O)[C@@H]3[C@@H](OC(C)=O)[C@@]14O[C@@]3(C)COC(=O)c1cccnc1C(C)C(C)C(=O)O[C@@H]([C@H](OC(C)=O)[C@@H]2OC(=O)c1ccccc1)[C@]4(C)O (some centres undefined) | inactive |  |  |  | 
2 | CC(=O)OC[C@@]12[C@H](OC(C)=O)[C@@H](OC(C)=O)[C@@H]3[C@@H](OC(C)=O)[C@@]14O[C@@]3(C)COC(=O)c1cccnc1[C@@H](C)[C@H](C)C(=O)O[C@@H]([C@H](OC(C)=O)[C@@H]2OC(=O)c1ccccc1)[C@]4(C)O | inactive |  |  |  | 
3 | CC(=O)OC[C@@]12[C@H](OC(C)=O)[C@H](OC(C)=O)[C@@H]3[C@@H](OC(=O)c4ccccc4)[C@@]14O[C@@]3(C)COC(=O)c1cccnc1CC[C@H](C)C(=O)O[C@@H]([C@H](OC(C)=O)[C@@H]2OC(=O)c1ccccc1)[C@]4(C)O |  | 2.5 |  |  | 
4 | CC(=O)OC[C@@]12[C@H](OC(C)=O)[C@H](OC(C)=O)[C@@H]3[C@@H](OC(=O)c4ccccc4)[C@@]14O[C@@]3(C)COC(=O)c1cccnc1CC[C@](C)(OC(C)=O)C(=O)O[C@@H]([C@H](OC(C)=O)[C@@H]2OC(C)=O)[C@]4(C)O [MEKONGENSINE] |  | 3.1 | inactive | inactive | 28.2 (≈ 30.5 µM)
5 | CC(=O)OC[C@]12[C@H](OC(C)=O)[C@H](OC(C)=O)[C@@H]3[C@@H](OC(C)=O)[C@@]14O[C@@]3(C)COC(=O)c1cccnc1C(C)C(C)C(=O)O[C@@H]([C@H](OC(C)=O)[C@@H]2OC(C)=O)[C@]4(C)O (some centres undefined) | inactive |  |  |  | 
6 | CC(=O)OC[C@@]12[C@H](OC(C)=O)[C@H](OC(C)=O)[C@@H]3[C@@H](OC(=O)c4ccccc4)[C@@]14O[C@@]3(C)COC(=O)c1cccnc1CC[C@H](C)C(=O)O[C@@H]([C@H](OC(C)=O)[C@@H]2OC(C)=O)[C@]4(C)O |  | 3.1 | inactive | inactive | 46.7 (≈ 53.8 µM)
7 | CC(=O)OC[C@@]12[C@H](OC(C)=O)[C@H](OC(C)=O)[C@@H]3[C@@H](OC(=O)c4ccccc4)[C@@]14O[C@@]3(C)COC(=O)c1cccnc1CC[C@](C)(OC(C)=O)C(=O)O[C@@H]([C@H](OC(C)=O)[C@@H]2OC(=O)c1ccccc1)[C@]4(C)O |  | 3.5 |  |  | 
8 | CC(=O)OC[C@@]12[C@H](OC(C)=O)[C@@H](OC(C)=O)[C@@H]3[C@@H](OC(=O)c4ccccc4)[C@@]14O[C@@]3(C)COC(=O)c1cccnc1CC[C@](C)(OC(C)=O)C(=O)O[C@@H]([C@H](OC(C)=O)[C@@H]2OC(C)=O)[C@]4(C)O |  | 3.9 |  |  | 
